Data published in ChEMBL document CHEMBL4373711, “Development of 3,5-Dinitrophenyl-Containing 1,2,4-Triazoles and Their Trifluoromethyl Analogues as Highly Efficient Antitubercular Agents Inhibiting Decaprenylphosphoryl-β-d-ribofuranose 2'-Oxidase” (J Med Chem, 2019).
Values after ≈ are worked out from the molar mass of the structure shown. Active and inactive are the calls of the source. The rule behind the calls is not given here.

Experiments:
[1] = Genotoxicity in Salmonella typhimurium TA100 at 30 uM in absence of rat liver S9 fraction by Ames test; assay type: toxicity; details: salmonella enterica subsp. enterica serovar typhimurium, s9, 30 µM
[2] = target: T1, Decaprenylphosphoryl-beta-D-ribose oxidase (Mycobacterium smegmatis (strain ATCC 700084 / mc(2)155)) (UniProt A0R607); test: Inhibition of DprE1 in Mycolicibacterium smegmatis MC2 155 lysate assessed as reduction in epimerization of P[14C]RPP to DP[14C]A at 70 uM measured after 1.5 hrs in presence of NADH by TLC-based autoradiography; assay type: subcellular
T1 sequence (whole entry): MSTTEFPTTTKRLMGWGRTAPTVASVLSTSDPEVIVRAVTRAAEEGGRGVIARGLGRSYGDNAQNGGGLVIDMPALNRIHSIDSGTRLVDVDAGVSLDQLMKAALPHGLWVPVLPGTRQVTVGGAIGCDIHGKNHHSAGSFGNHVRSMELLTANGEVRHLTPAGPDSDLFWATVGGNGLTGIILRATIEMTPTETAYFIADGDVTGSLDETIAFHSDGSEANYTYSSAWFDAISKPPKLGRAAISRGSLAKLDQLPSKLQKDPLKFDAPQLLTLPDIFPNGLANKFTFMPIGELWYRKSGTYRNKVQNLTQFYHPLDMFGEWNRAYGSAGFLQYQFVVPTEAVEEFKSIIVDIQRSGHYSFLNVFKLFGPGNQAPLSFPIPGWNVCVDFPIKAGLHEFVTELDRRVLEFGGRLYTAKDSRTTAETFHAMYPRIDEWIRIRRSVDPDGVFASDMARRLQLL
How it was run: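 Cell-free DPA synthesis used a membrane/cell-envelope fraction (430 µg), spun at 100 000 × g, from sonicated M. smegmatis mc2155. The fraction was incubated 1.5 h with 15,000 dpm P[14C]RPP and NADH. BTZ was used at 70 µM and test compounds at 700 µM final, both added from DMSO stocks. Lipids were extracted, 25% was resolved by TLC, and autoradiography ran 8 days at -80 °C.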

[3] = target: T2, Decaprenylphosphoryl-beta-D-ribose oxidase (Mycobacterium tuberculosis (strain ATCC 25618 / H37Rv)) (UniProt P9WJF1); test: Inhibition of DprE1 in Mycobacterium tuberculosis H37Rv assessed as accumulation of trehalose dimycolates at 10 times MIC measured after 24 hrs in presence of [14C]-acetate by TLC-based autoradiography
T2 sequence (whole entry): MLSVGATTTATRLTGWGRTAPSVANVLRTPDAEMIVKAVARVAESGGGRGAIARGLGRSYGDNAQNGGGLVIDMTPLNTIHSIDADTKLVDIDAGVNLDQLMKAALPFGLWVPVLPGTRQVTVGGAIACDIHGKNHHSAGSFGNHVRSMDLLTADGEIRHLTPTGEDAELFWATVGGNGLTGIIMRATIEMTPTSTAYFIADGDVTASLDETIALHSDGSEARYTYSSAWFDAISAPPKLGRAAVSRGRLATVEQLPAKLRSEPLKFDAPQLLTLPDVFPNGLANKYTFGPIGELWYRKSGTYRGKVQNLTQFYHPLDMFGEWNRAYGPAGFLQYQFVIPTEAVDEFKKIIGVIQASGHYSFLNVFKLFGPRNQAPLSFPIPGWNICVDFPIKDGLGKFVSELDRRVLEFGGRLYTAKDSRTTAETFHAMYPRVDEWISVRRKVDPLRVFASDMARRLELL
How it was run: (§1)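 M. tuberculosis H37Rv cultures were exposed to compound at final 10× or 100× MIC, or to DMSO, together with [14C]-acetate at 1 µCi/ml final. After 24 h, lipids were extracted in CHCl3/CH3OH (2:1) for 2 h at 65 °C and given two Folch washes. Extracts were run on TLC in CHCl3/CH3OH/H2O (20:4:0.5), then autoradiographed for 7 days at -80 °C.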

[4] = target: T2, Decaprenylphosphoryl-beta-D-ribose oxidase (Mycobacterium tuberculosis (strain ATCC 25618 / H37Rv)); test: Inhibition of DprE1 in Mycobacterium tuberculosis H37Rv assessed as accumulation of trehalose monomycolates at 10 times MIC measured after 24 hrs in presence of [14C]-acetate by TLC-based autoradiography; how it was run: as §1
[5] = Genotoxicity in Salmonella typhimurium TA98 at 30 uM in absence of rat liver S9 fraction by Ames test; assay type: toxicity; details: salmonella enterica subsp. enterica serovar typhimurium, s9, 30 µM
Mycobacterium kansasii [6] = test: Antimycobacterial activity against Mycobacterium kansasii 6509/96 after 7 days; assay type: functional; details: 6509/96, 168 h
How it was run: (§2)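 Microdilution in Šula's semisynthetic medium; compounds in DMSO at 32–0.03 µM. Inoculum from 1.0 McFarland suspension diluted 10-4. […] Isoniazid and rifampicin as reference drugs.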

HepG2 = test: Cytotoxicity against human HepG2 cells assessed as reduction in cell viability after 48 hrs by CellTiter 96 aqueous one solution assay; assay type: cell-based; details: HepG2, 48 h
Mycobacterium kansasii [7] = test: Antimycobacterial activity against Mycobacterium kansasii 6509/96 after 14 days; assay type: functional; details: 6509/96, 336 h; how it was run: as §2
[8] = tested on: Mycobacterium tuberculosis; test: Antimycobacterial activity against Mycobacterium tuberculosis H37Rv CNCTC My 331/88 after 14 days; assay type: functional; details: H37Rv CNCTC My 331/88, 336 h
How it was run: (§3)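 M. tuberculosis strains (H37Rv and clinical MDR/XDR isolates) tested by microdilution in Šula's semisynthetic medium. Compounds were dissolved in DMSO and tested at 32 to 0.03 µM in twofold steps. Inoculum was a 1.0 McFarland suspension diluted 10-3. Plates were incubated at 37 °C and read at 14 and 21 days.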

Candida albicans = test: Antifungal activity against Candida albicans ATCC 24433 CCM 8320 measured after 24 to 48 hrs by alamar blue dye based broth microdilution assay; assay type: functional, organism-based
Mycobacterium avium [9] = test: Antimycobacterial activity against Mycobacterium avium CNCTC My 330/88 after 21 days; assay type: functional; details: CNCTC My 330/88, 504 h
How it was run: (§4)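 M. avium was tested by microdilution in Šula's semisynthetic medium, with compounds dissolved in DMSO and serially diluted from 1000 down to 1. Inoculum was a 1.0 McFarland suspension diluted 10-5. Plates were incubated at 37 °C and read at 14 and 21 days. […] Isoniazid and rifampicin served as standards.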

Mycobacterium avium [10] = test: Antimycobacterial activity against Mycobacterium avium CNCTC My 330/88 after 14 days; assay type: functional; details: CNCTC My 330/88, 336 h; how it was run: as §4
Staphylococcus aureus = test: Antibacterial activity against Staphylococcus aureus subsp. aureus ATCC 29213 CCM 4223 measured after 24 to 48 hrs by alamar blue dye based broth microdilution assay; assay type: functional, organism-based
Mycobacterium kansasii [11] = test: Antimycobacterial activity against Mycobacterium kansasii 6509/96 after 21 days; assay type: functional; details: 6509/96, 504 h; how it was run: as §2
Mycobacterium kansasii [12] = test: Antimycobacterial activity against Mycobacterium kansasii CNCTC My 235/80 after 7 days; assay type: functional; details: CNCTC My 235/80, 168 h; how it was run: as §2
[13] = tested on: Mycobacterium tuberculosis; test: Antimycobacterial activity against Mycobacterium tuberculosis H37Rv CNCTC My 331/88 after 21 days; assay type: functional; details: H37Rv CNCTC My 331/88, 504 h; how it was run: as §3
Mycobacterium kansasii [14] = test: Antimycobacterial activity against Mycobacterium kansasii CNCTC My 235/80 after 14 days; assay type: functional; details: CNCTC My 235/80, 336 h; how it was run: as §2
[15] = Cytotoxicity against human HepG2 cells assessed as cell viability at 30 uM after 48 hrs by CellTiter 96 aqueous one solution assay relative to control; assay type: cell-based; details: read-out: Activity
How it was run: (§5)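 HepG2 (DMEM, 10% FBS, 1 mM pyruvate) or A431 (DMEM, 10% FBS) seeded 10,000 cells/well, 24 h at 37 °C, 5% CO2, then 30 µM compound for 48 h. MTS reagent 60 min, absorbance 490 nm, background subtracted; 0.1% DMSO vehicle = 100%, 10% SDS = 0% viability.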

A-431 = test: Cytotoxicity against human A431 cells assessed as reduction in cell viability after 48 hrs by CellTiter 96 aqueous one solution assay; assay type: cell-based; details: A-431, 48 h
Mycobacterium kansasii [16] = test: Antimycobacterial activity against Mycobacterium kansasii CNCTC My 235/80 after 21 days; assay type: functional; details: CNCTC My 235/80, 504 h; how it was run: as §2
[17] = Cytotoxicity against human A431 cells assessed as cell viability at 30 uM after 48 hrs by CellTiter 96 aqueous one solution assay relative to control; assay type: cell-based, A-431; details: read-out: Activity; how it was run: as §5

Compound: [N-]=[N+]=[N-].[Na+] [SODIUM AZIDE]
- Activity [1]: Toxic

Compound: C[C@H]1COC2(CCN(c3nc(=O)c4cc(C(F)(F)F)cc([N+](=O)[O-])c4s3)CC2)O1
- inhibition [2]: Active
- inhibition [3]: Active
- inhibition [4]: Active

Compound: O=[N+]([O-])c1ccc2c(c1)Cc1ccccc1-2 [2-NITROFLUORENE]
- Activity [5]: Toxic

Compound: CSc1nnc(-c2cc([N+](=O)[O-])cc([N+](=O)[O-])c2)n1Cc1ccccc1
- MIC99 (Mycobacterium kansasii [6]): 4 µM (≈ 1.49 µg/mL)
- IC50 (HepG2): > 30 µM
- MIC99 (Mycobacterium kansasii [7]): 8 µM (≈ 2.97 µg/mL)
- MIC99 [8]: 0.5 µM (≈ 0.186 µg/mL)
- Activity (Candida albicans): Active
- MIC99 (Mycobacterium avium [9]): 500 µM (≈ 186 µg/mL)
- MIC99 (Mycobacterium avium [10]): 500 µM (≈ 186 µg/mL)
- Activity (Staphylococcus aureus): Active
- MIC99 (Mycobacterium kansasii [11]): 8 µM (≈ 2.97 µg/mL)
- MIC99 (Mycobacterium kansasii [12]): 2 µM (≈ 0.743 µg/mL)
- MIC99 [13]: 1 µM (≈ 0.371 µg/mL)
- MIC99 (Mycobacterium kansasii [14]): 4 µM (≈ 1.49 µg/mL)
- viability at 48 h, 30 µM [15]: 93%
- IC50 (A-431): > 30 µM
- MIC99 (Mycobacterium kansasii [16]): 4 µM (≈ 1.49 µg/mL)
- viability at 48 h, 30 µM [17]: 83%
